The target of data set [1] is T1, Muscarinic acetylcholine receptor M5 (Homo sapiens) (UniProt P08912).
T1 sequence (whole entry): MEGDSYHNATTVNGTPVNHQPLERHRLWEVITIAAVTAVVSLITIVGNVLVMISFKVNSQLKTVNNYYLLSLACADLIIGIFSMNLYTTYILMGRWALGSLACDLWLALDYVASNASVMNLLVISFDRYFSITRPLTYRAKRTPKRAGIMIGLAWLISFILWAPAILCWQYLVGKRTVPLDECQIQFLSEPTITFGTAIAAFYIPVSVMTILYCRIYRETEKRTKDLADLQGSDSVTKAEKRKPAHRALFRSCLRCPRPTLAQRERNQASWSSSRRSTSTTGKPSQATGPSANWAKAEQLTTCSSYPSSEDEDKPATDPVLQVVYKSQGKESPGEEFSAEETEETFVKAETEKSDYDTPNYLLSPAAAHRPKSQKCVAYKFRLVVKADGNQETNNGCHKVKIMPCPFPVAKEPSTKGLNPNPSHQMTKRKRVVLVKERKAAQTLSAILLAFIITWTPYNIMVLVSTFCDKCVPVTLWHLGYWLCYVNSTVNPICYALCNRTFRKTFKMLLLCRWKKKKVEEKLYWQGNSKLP
The data set is described as follows: Positive allosteric modulator activity at human muscarinic acetylcholine receptor subtype 5 expressed in CHO cells by calcium mobilization assay relative to acetylcholine. Type of data set: functional, cell-based. A general note: Calcium flux is commonly read through the fluorescence of an indicator in the cells.

Data set [2] addresses T1, Muscarinic acetylcholine receptor M5 (Homo sapiens). The data set is described as follows: Positive allosteric modulator activity at human muscarinic acetylcholine receptor subtype 5 expressed in CHO cells assessed as fold shift in acetylcholine-induced response at 10 uM by calcium mobilization assay. The format is functional, cell-based. The method in brief: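 In hM5 CHO cells by calcium mobilization, PAM at a fixed 10 μM or vehicle is added before an ACh concentration-response curve. Fold shift is the ratio of ACh potency without PAM to potency with PAM.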

Data set [3] has as its target T2, Muscarinic acetylcholine receptor M5 (Rattus norvegicus, UniProt P08911).
T2 sequence (P08911 whole entry): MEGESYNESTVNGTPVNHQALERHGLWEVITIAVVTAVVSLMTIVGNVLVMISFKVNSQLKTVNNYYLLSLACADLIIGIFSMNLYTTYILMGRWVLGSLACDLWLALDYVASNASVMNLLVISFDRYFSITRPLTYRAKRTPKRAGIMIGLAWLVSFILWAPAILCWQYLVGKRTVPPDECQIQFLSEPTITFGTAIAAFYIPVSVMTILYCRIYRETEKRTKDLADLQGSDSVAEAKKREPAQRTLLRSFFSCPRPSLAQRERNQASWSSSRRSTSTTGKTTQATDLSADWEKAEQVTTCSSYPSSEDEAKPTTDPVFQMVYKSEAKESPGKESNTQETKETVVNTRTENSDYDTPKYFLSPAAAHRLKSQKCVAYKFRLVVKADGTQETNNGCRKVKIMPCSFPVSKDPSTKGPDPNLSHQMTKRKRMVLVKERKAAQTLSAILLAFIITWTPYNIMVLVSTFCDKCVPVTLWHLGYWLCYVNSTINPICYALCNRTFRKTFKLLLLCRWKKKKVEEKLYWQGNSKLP
The data set is described as follows: Activity at rat muscarinic acetylcholine receptor subtype 5 expressed in CHO cells by calcium mobilization assay. Type of data set: functional, cell-based. The method in brief:
(§1)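 Muscarinic subtype selectivity by fluorescence calcium mobilization in highly expressing CHO lines with similar receptor levels; Gi/o-coupled M2 and M4 cells co-transfected with chimeric Gqi5 to couple to Ca2+ mobilization. Read-outs are PAM EC50 and ACh max response. Mean ± SEM of at least three independent determinations.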

The target of data set [4] is T3, Muscarinic acetylcholine receptor M2 (Rattus norvegicus, UniProt P10980).
T3 sequence (P10980 whole entry): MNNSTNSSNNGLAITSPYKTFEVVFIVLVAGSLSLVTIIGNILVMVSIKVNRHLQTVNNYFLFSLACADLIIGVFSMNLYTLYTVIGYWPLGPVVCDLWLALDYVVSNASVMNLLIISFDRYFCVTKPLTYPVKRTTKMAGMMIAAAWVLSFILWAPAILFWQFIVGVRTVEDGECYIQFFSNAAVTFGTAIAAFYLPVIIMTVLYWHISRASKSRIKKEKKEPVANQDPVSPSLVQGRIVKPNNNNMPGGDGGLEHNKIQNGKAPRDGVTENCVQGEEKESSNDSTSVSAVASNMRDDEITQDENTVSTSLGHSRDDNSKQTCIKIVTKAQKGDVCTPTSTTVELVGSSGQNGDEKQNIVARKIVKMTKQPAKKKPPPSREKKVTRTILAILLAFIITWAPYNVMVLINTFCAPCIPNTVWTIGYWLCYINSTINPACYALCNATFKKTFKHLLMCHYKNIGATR
Put plainly: Activity at rat muscarinic acetylcholine receptor subtype 2 expressed in CHO cells co-transfected with chimeric Gqi5 by calcium mobilization assay. Type of data set: functional, cell-based. The essentials: as §1

For data set [5], the species on record is Homo sapiens. The data set is described as follows: Selectivity index, ratio of EC50 for human muscarinic acetylcholine receptor subtype 1 to EC50 for human muscarinic acetylcholine receptor subtype 5.
Data set [6] is filed under the species Homo sapiens. The data set is described as follows: Selectivity index, ratio of EC50 for human muscarinic acetylcholine receptor subtype 3 to EC50 for human muscarinic acetylcholine receptor subtype 5.
Data set [7] addresses Muscarinic acetylcholine receptor M3 (Homo sapiens, UniProt P20309). The data set is described as follows: Activity at human muscarinic acetylcholine receptor subtype 3 expressed in CHO cells by calcium mobilization assay acetylcholine. The format is functional, cell-based. The method in brief:
as §1

For data set [8], the target named is Cannabinoid receptor 1 (Homo sapiens) (UniProt P21554). Put plainly: Displacement of radioligand from human CB1 receptor at 10 uM. The method in brief:
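Pan Labs lead profiling radioligand binding battery of 68 GPCRs, ion channels and transporters, with test compound present at 10 μM.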

The test system of data set [9] is Plasma. Put plainly: Fraction unbound in rat plasma at 5 uM incubated for 4 hrs at 37 degC by equilibrium dialysis based LC/MS/MS analysis. The format is ADME, cell-free. The method in brief: (§2)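 Fraction unbound measured in rat and human plasma and in rat brain homogenate.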
(In equilibrium dialysis only unbound substance equilibrates across the membrane.)

Data set [10] deals with Plasma. The data set is described as follows: Fraction unbound in human plasma at 5 uM incubated for 4 hrs at 37 degC by equilibrium dialysis based LC/MS/MS analysis. The format is ADME, cell-free. The method in brief:
as §2

Data set [11] in a line: Fraction unbound in rat brain at 5 uM incubated for 4 hrs at 37 degC by equilibrium dialysis based LC/MS/MS analysis. Type of data set: ADME, tissue-based. The essentials: as §2
The subject of data set [12] is Rattus norvegicus. Put plainly: Brain to plasma partition coefficient, Kp of the compound in Sprague-Dawley rat 1 mg/kg, iv administered as single dose after 15 mins by LC/MS/MS utilizing electrospray ionization method. The format is ADME, organism-based. Also noted: dose 1 mg/kg, route intravenous. As to conditions: 0.25 h. The method in brief:
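Male Sprague–Dawley rats (n = 3) dosed 1 mg/kg intravenously. Brain and plasma levels at 15 min after administration give Kp. Kp,uu is the unbound brain-plasma partition coefficient.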

What is called EC50 is the concentration giving half of the maximal effect. The term inhibition denotes the share of the control response that was lost under treatment. A word on the Kp: it is tissue or fluid exposure divided by exposure in the circulation.

Some results are limits rather than exact numbers.

Sequence of Cannabinoid receptor 1 (Homo sapiens) (P21554 whole entry): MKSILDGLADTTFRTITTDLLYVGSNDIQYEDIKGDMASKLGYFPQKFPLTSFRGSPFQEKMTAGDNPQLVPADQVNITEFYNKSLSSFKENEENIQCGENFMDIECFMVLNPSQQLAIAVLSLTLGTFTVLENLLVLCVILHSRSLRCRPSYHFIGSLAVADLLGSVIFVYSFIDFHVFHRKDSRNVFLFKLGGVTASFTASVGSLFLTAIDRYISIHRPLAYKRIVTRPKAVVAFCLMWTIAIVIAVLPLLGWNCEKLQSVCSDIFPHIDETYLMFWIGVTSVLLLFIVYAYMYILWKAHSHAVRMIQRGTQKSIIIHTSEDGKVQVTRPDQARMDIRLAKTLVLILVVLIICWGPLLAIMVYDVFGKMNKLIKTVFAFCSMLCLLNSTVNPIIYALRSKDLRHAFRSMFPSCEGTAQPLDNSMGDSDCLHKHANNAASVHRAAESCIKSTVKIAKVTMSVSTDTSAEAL
Sequence of Muscarinic acetylcholine receptor M3 (P20309 whole entry, looked up): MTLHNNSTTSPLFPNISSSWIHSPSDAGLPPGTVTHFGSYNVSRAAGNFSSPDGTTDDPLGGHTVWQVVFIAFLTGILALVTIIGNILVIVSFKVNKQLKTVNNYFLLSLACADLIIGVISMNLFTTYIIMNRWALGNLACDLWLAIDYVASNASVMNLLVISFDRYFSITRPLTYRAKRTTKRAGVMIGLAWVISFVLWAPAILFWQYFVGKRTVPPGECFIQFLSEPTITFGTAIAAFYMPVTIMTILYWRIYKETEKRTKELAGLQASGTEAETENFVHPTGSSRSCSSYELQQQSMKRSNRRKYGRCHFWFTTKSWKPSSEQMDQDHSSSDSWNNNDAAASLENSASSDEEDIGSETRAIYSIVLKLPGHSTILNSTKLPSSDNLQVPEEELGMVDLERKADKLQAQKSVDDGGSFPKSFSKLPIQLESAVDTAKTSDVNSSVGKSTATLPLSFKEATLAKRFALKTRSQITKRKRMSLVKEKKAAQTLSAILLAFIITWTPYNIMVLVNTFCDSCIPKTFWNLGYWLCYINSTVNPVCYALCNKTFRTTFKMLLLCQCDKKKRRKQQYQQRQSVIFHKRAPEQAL

In the case of `CCN(Cc1ccccc1C(F)(F)F)C(=O)C1CCN(S(=O)(=O)c2ccc3[nH]ncc3c2)CC1`, the %max amounted to 96% in data set [1] and 67% in [7]. In addition, the fold change (FC) in data set [2] came to 9. Further, the half-maximal effective concentration (EC50) in data set [3] is 610 nM; in data set [4], above 30000 nM. The Ratio EC50 in data set [5] and in data set [6] was above 10 in each case. Besides, the inhibition in data set [8] came out at 50%. In addition, the Fu in [9] is 0.014; in data set [10], 0.015; in data set [11], 0.011. In data set [12], this compound had a partition ratio (Kp) of 0.36.

Values taken from ChEMBL document CHEMBL3352313 (J Med Chem, 2014).
